ChEMBL document CHEMBL1122821, “Synthesis and some pharmacological properties of 18 potent O-alkyltyrosine-substituted antagonists of the vasopressor responses to arginine-vasopressin” (J Med Chem, 1985)

Experiments:
[1] = tested on: Rattus norvegicus; assay: In vivo anti-vasopressor activity measured as the negative logarithm of the effective dose / the estimated volume of distribution (67 mL/kg); assay type: ADME, organism-based; details: read-out: pA2 (converted)
How it was run: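 Rats treated with phenoxybenzamine under urethane anesthesia. Pressor responses to the USP posterior pituitary standard were given intravenously. Effective dose (nmol/kg) was interpolated on a log scale; means ± SE of at least four estimates. pA2 = −log(effective dose / 67 mL/kg).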

[2] = organism: Rattus norvegicus; assay: In vitro anti-oxytocic potency was evaluated in the absence of Mg2+; assay type: functional; details: read-out: pA2 (converted)
How it was run: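 Isolated rat uterus in medium containing no Mg2+. USP posterior pituitary reference standard used as agonist. In vitro pA2 values were derived as in Bankowski et al.; means ± SE.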

[3] = organism: Rattus norvegicus; assay: In vitro anti-oxytocic potency was evaluated in the presence of 0.5 mM of Mg2+; assay type: functional; details: read-out: pA2 (converted)
How it was run: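 Isolated rat uterus in medium containing 0.5 mM Mg2+. USP posterior pituitary reference standard used as agonist. In vitro pA2 values were derived as in Bankowski et al.; means ± SE.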

[4] = tested on: Rattus norvegicus; assay: In vivo antidiuretic activity in rats under ethanol anesthesia.; assay type: functional, Urine
How it was run: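 Rats under ethanol anesthesia, with the USP posterior pituitary reference standard as reference. Agonistic activity is expressed in units per milligram.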

Compound | Kb [1] [µM] | Kb [2] [µM] | Kb [3] [µM] | Activity [4] [units/mg]
CCOc1ccc(C[C@@H]2NC(=O)CC(C)(C)SSC[C@@H](C(=O)N3CCC[C@H]3C(=O)N[C@@H](CCCN=C(N)N)C(=O)NCC(N)=O)NC(=O)[C@H](CC(N)=O)NC(=O)[C@H](CCC(N)=O)NC(=O)[C@H](Cc3ccccc3)NC2=O)cc1 [listing 1 of 2 here] | 0.00398 | 0.00759 | 0.0447 | 
CCOc1ccc(C[C@@H]2NC(=O)CC(CC)(CC)SSC[C@@H](C(=O)N3CCC[C@H]3C(=O)N[C@H](CCCN=C(N)N)C(=O)NCC(N)=O)NC(=O)[C@H](CC(N)=O)NC(=O)[C@H](C(C)C)NC(=O)[C@H](Cc3ccccc3)NC2=O)cc1 [listing 1 of 2 here] | 0.00646 | 0.0105 | 0.0129 | 
CCOc1ccc(C[C@@H]2NC(=O)CC(C)(C)SSC[C@@H](C(=O)N3CCC[C@H]3C(=O)N[C@@H](CCCN=C(N)N)C(=O)NCC(N)=O)NC(=O)[C@H](CC(N)=O)NC(=O)[C@H](CCC(N)=O)NC(=O)[C@H](Cc3ccccc3)NC2=O)cc1 [listing 2 of 2 here] |  |  |  | 0.59
CCC1(CC)CC(=O)N[C@@H](Cc2ccc(OC)cc2)C(=O)N[C@@H](Cc2ccccc2)C(=O)N[C@@H](C(C)C)C(=O)N[C@@H](CC(N)=O)C(=O)N[C@H](C(=O)N2CCC[C@H]2C(=O)N[C@@H](CCCN=C(N)N)C(=O)NCC(N)=O)CSS1 [listing 1 of 2 here] |  |  |  | 0.24
CCC1(CC)CC(=O)N[C@@H](Cc2ccc(OC)cc2)C(=O)N[C@@H](Cc2ccccc2)C(=O)N[C@@H](CCC(N)=O)C(=O)N[C@@H](CC(N)=O)C(=O)N[C@H](C(=O)N2CCC[C@H]2C(=O)NC(CCCN=C(N)N)C(=O)NCC(N)=O)CSS1 (stereo in doubt) [listing 1 of 2 here] | 0.00269 | 0.0191 | 0.00794 | 
CCOc1ccc(C[C@@H]2NC(=O)CC(CC)(CC)SSC[C@@H](C(=O)N3CCC[C@H]3C(=O)N[C@@H](CCCN=C(N)N)C(=O)NCC(N)=O)NC(=O)[C@H](CC(N)=O)NC(=O)[C@H](CCC(N)=O)NC(=O)[C@H](Cc3ccccc3)NC2=O)cc1 [listing 1 of 2 here] |  |  |  | 0.035
COc1ccc(C[C@@H]2NC(=O)CC(C)(C)SSC[C@@H](C(=O)N3CCC[C@H]3C(=O)N[C@@H](CCCN=C(N)N)C(=O)NCC(N)=O)NC(=O)[C@H](CC(N)=O)NC(=O)[C@H](C(C)C)NC(=O)[C@H](Cc3ccccc3)NC2=O)cc1 [listing 1 of 2 here] | 0.00437 | 0.00372 | 0.0126 | 
CCOc1ccc(C[C@@H]2NC(=O)CC(C)(C)SSC[C@@H](C(=O)N3CCC[C@H]3C(=O)N[C@H](CCCN=C(N)N)C(=O)NCC(N)=O)NC(=O)[C@H](CC(N)=O)NC(=O)[C@H](C(C)C)NC(=O)[C@H](Cc3ccccc3)NC2=O)cc1 [listing 1 of 2 here] |  |  |  | 0.2
COc1ccc(C[C@@H]2NC(=O)CC(C)(C)SSC[C@@H](C(=O)N3CCC[C@H]3C(=O)N[C@@H](CCCN=C(N)N)C(=O)NCC(N)=O)NC(=O)[C@H](CC(N)=O)NC(=O)[C@H](C(C)C)NC(=O)[C@H](Cc3ccccc3)NC2=O)cc1 [listing 2 of 2 here] |  |  |  | 2.9
CCOc1ccc(C[C@@H]2NC(=O)CC(CC)(CC)SSC[C@@H](C(=O)N3CCC[C@H]3C(=O)N[C@H](CCCN=C(N)N)C(=O)NCC(N)=O)NC(=O)[C@H](CC(N)=O)NC(=O)[C@H](CCC(N)=O)NC(=O)[C@H](Cc3ccccc3)NC2=O)cc1 [listing 1 of 2 here] | 0.00468 | 0.0708 | 0.0288 | 
CCOc1ccc(C[C@@H]2NC(=O)CC(CC)(CC)SSC[C@@H](C(=O)N3CCC[C@H]3C(=O)N[C@H](CCCN=C(N)N)C(=O)NCC(N)=O)NC(=O)[C@H](CC(N)=O)NC(=O)[C@H](C(C)C)NC(=O)[C@H](Cc3ccccc3)NC2=O)cc1 [listing 2 of 2 here] |  |  |  | 0.07
CCOc1ccc(C[C@@H]2NC(=O)CC(CC)(CC)SSC[C@@H](C(=O)N3CCC[C@H]3C(=O)N[C@@H](CCCN=C(N)N)C(=O)NCC(N)=O)NC(=O)[C@H](CC(N)=O)NC(=O)[C@H](CCC(N)=O)NC(=O)[C@H](Cc3ccccc3)NC2=O)cc1 [listing 2 of 2 here] | 0.00347 | 0.00372 | 0.01 | 
CCOc1ccc(C[C@@H]2NC(=O)CC(C)(C)SSC[C@@H](C(=O)N3CCC[C@H]3C(=O)N[C@H](CCCN=C(N)N)C(=O)NCC(N)=O)NC(=O)[C@H](CC(N)=O)NC(=O)[C@H](C(C)C)NC(=O)[C@H](Cc3ccccc3)NC2=O)cc1 [listing 2 of 2 here] | 0.00347 | 0.0151 | 0.0269 | 
CCOc1ccc(C[C@@H]2NC(=O)CC(CC)(CC)SSC[C@@H](C(=O)N3CCC[C@H]3C(=O)N[C@@H](CCCN=C(N)N)C(=O)NCC(N)=O)NC(=O)[C@H](CC(N)=O)NC(=O)[C@H](C(C)C)NC(=O)[C@H](Cc3ccccc3)NC2=O)cc1 [listing 1 of 2 here] | 0.0038 | 0.00741 | 0.0372 | 
CCOc1ccc(C[C@@H]2NC(=O)CC(C)(C)SSC[C@@H](C(=O)N3CCC[C@H]3C(=O)NC(CCCN=C(N)N)C(=O)NCC(N)=O)NC(=O)[C@H](CC(N)=O)NC(=O)[C@H](CCC(N)=O)NC(=O)[C@H](Cc3ccccc3)NC2=O)cc1 (stereo in doubt) [listing 1 of 2 here] |  |  |  | 0.23
CCC1(CC)CC(=O)N[C@@H](Cc2ccc(OC)cc2)C(=O)N[C@@H](Cc2ccccc2)C(=O)N[C@@H](CCC(N)=O)C(=O)N[C@@H](CC(N)=O)C(=O)N[C@H](C(=O)N2CCC[C@H]2C(=O)NC(CCCN=C(N)N)C(=O)NCC(N)=O)CSS1 (stereo in doubt) [listing 2 of 2 here] |  |  |  | 0.019

Compound | Kb [1] [µM] | Kb [2] [µM] | Kb [3] [µM] | Activity [4] [units/mg]
CCOc1ccc(C[C@@H]2NC(=O)CC(C)(C)SSC[C@@H](C(=O)N3CCC[C@H]3C(=O)NC(CCCN=C(N)N)C(=O)NCC(N)=O)NC(=O)[C@H](CC(N)=O)NC(=O)[C@H](CCC(N)=O)NC(=O)[C@H](Cc3ccccc3)NC2=O)cc1 (stereo in doubt) [listing 2 of 2 here] | 0.00537 | 0.0141 | 0.0389 | 
COc1ccc(C[C@@H]2NC(=O)CC(C)(C)SSC[C@@H](C(=O)N3CCC[C@H]3C(=O)N[C@H](CCCN=C(N)N)C(=O)NCC(N)=O)NC(=O)[C@H](CC(N)=O)NC(=O)[C@H](CCC(N)=O)NC(=O)[C@H](Cc3ccccc3)NC2=O)cc1 | 0.011 | 0.0245 | 0.0575 | 3.5
CCC1(CC)CC(=O)N[C@@H](Cc2ccc(OC)cc2)C(=O)N[C@@H](Cc2ccccc2)C(=O)N[C@@H](C(C)C)C(=O)N[C@@H](CC(N)=O)C(=O)N[C@H](C(=O)N2CCC[C@H]2C(=O)N[C@H](CCCN=C(N)N)C(=O)NCC(N)=O)CSS1 [listing 1 of 2 here] |  |  |  | 0.11
CCOc1ccc(C[C@@H]2NC(=O)CC(CC)(CC)SSC[C@@H](C(=O)N3CCC[C@H]3C(=O)N[C@H](CCCN=C(N)N)C(=O)NCC(N)=O)NC(=O)[C@H](CC(N)=O)NC(=O)[C@H](CCC(N)=O)NC(=O)[C@H](Cc3ccccc3)NC2=O)cc1 [listing 2 of 2 here] |  |  |  | 0.0003
CCC1(CC)CC(=O)N[C@@H](Cc2ccc(OC)cc2)C(=O)N[C@@H](Cc2ccccc2)C(=O)N[C@@H](C(C)C)C(=O)N[C@@H](CC(N)=O)C(=O)N[C@H](C(=O)N2CCC[C@H]2C(=O)N[C@H](CCCN=C(N)N)C(=O)NCC(N)=O)CSS1 [listing 2 of 2 here] | 0.00447 | 0.0186 | 0.0117 | 
COc1ccc(C[C@@H]2NC(=O)CC3(CCCCC3)SSC[C@@H](C(=O)N3CCC[C@H]3C(=O)NC(CCCN=C(N)N)C(=O)NCC(N)=O)NC(=O)[C@H](CC(N)=O)NC(=O)[C@H](CCC(N)=O)NC(=O)[C@H](Cc3ccccc3)NC2=O)cc1 (stereo in doubt) | 0.00389 | 0.0282 | 0.0155 | 0.23
COc1ccc(C[C@@H]2NC(=O)CC(C)(C)SSC[C@@H](C(=O)N3CCC[C@H]3C(=O)N[C@H](CCCN=C(N)N)C(=O)NCC(N)=O)NC(=O)[C@H](CC(N)=O)NC(=O)[C@H](C(C)C)NC(=O)[C@H](Cc3ccccc3)NC2=O)cc1 [listing 1 of 2 here] | 0.0145 | 0.0316 | 0.0214 | 
CCC1(CC)CC(=O)N[C@@H](Cc2ccc(OC)cc2)C(=O)N[C@@H](Cc2ccccc2)C(=O)N[C@@H](CCC(N)=O)C(=O)N[C@@H](CC(N)=O)C(=O)N[C@H](C(=O)N2CCC[C@H]2C(=O)N[C@@H](CCCN=C(N)N)C(=O)NCC(N)=O)CSS1 [listing 1 of 2 here] | 0.00295 | 0.011 | 0.00646 | 
CCC1(CC)CC(=O)N[C@@H](Cc2ccc(OC)cc2)C(=O)N[C@@H](Cc2ccccc2)C(=O)N[C@@H](C(C)C)C(=O)N[C@@H](CC(N)=O)C(=O)N[C@H](C(=O)N2CCC[C@H]2C(=O)N[C@@H](CCCN=C(N)N)C(=O)NCC(N)=O)CSS1 [listing 2 of 2 here] | 0.00513 | 0.00257 | 0.0117 | 
CCOc1ccc(C[C@@H]2NC(=O)CC(C)(C)SSC[C@@H](C(=O)N3CCC[C@H]3C(=O)N[C@@H](CCCN=C(N)N)C(=O)NCC(N)=O)NC(=O)[C@H](CC(N)=O)NC(=O)[C@H](C(C)C)NC(=O)[C@H](Cc3ccccc3)NC2=O)cc1 [listing 1 of 2 here] | 0.00851 | 0.00229 | 0.0219 | 
CCC1(CC)CC(=O)N[C@@H](Cc2ccc(OC)cc2)C(=O)N[C@@H](Cc2ccccc2)C(=O)N[C@@H](CCC(N)=O)C(=O)N[C@@H](CC(N)=O)C(=O)N[C@H](C(=O)N2CCC[C@H]2C(=O)N[C@@H](CCCN=C(N)N)C(=O)NCC(N)=O)CSS1 [listing 2 of 2 here] |  |  |  | 0.066
COc1ccc(C[C@@H]2NC(=O)CC(C)(C)SSC[C@@H](C(=O)N3CCC[C@H]3C(=O)NC(CCCN=C(N)N)C(=O)NCC(N)=O)NC(=O)[C@H](CC(N)=O)NC(=O)[C@H](CCC(N)=O)NC(=O)[C@H](Cc3ccccc3)NC2=O)cc1 (stereo in doubt) | 0.0049 | 0.017 | 0.0437 | 0.46
CCOc1ccc(C[C@@H]2NC(=O)CC(CC)(CC)SSC[C@@H](C(=O)N3CCC[C@H]3C(=O)N[C@@H](CCCN=C(N)N)C(=O)NCC(N)=O)NC(=O)[C@H](CC(N)=O)NC(=O)[C@H](C(C)C)NC(=O)[C@H](Cc3ccccc3)NC2=O)cc1 [listing 2 of 2 here] |  |  |  | 0.1
CCOc1ccc(C[C@@H]2NC(=O)CC(C)(C)SSC[C@@H](C(=O)N3CCC[C@H]3C(=O)N[C@@H](CCCN=C(N)N)C(=O)NCC(N)=O)NC(=O)[C@H](CC(N)=O)NC(=O)[C@H](C(C)C)NC(=O)[C@H](Cc3ccccc3)NC2=O)cc1 [listing 2 of 2 here] |  |  |  | 0.62
COc1ccc(C[C@@H]2NC(=O)CC(C)(C)SSC[C@@H](C(=O)N3CCC[C@H]3C(=O)N[C@H](CCCN=C(N)N)C(=O)NCC(N)=O)NC(=O)[C@H](CC(N)=O)NC(=O)[C@H](C(C)C)NC(=O)[C@H](Cc3ccccc3)NC2=O)cc1 [listing 2 of 2 here] |  |  |  | 3.2
